{"source": "ChEMBL document CHEMBL1781899", "about": "“Synthesis of N-substituted 2-[(1E)-alkenyl]-4-(1H)-quinolone derivatives as antimycobacterial agents against non-tubercular mycobacteria” (Eur J Med Chem, 2011)", "key": {"[1]": {"tested_on": "Mycolicibacterium smegmatis", "experiment": "Antimycobacterial activity against Mycobacterium smegmatis ATCC 14468 after 3 days by MTT assay", "assay_type": "functional", "details": "ATCC 14468, 72 h"}, "[2]": {"experiment": "Cytotoxicity against human MRC5 cells assessed as cell viability at 30 uM after 72 hrs by XTT assay", "assay_type": "cell-based", "details": "read-out: Activity", "summary_of_the_method": "(§1)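 MRC-5 cells seeded at 5 × 10^4 cells/well and grown 24 h in MEM. Compounds came from fresh ethanol stocks; solvent control was 0.1% ethanol. 72 h exposure at 37 °C, 5% CO2. XTT plus electron-coupling reagent (50:1) added for 4 h. Viability expressed as % of solvent control, triplicate on at least two plates (n = 6), mean ± SEM.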"}, "[3]": {"experiment": "Cytotoxicity against human MRC5 cells assessed as cell viability at 100 uM after 72 hrs by XTT assay", "assay_type": "cell-based", "details": "read-out: Activity", "summary_of_the_method": "as §1"}, "[4]": {"tested_on": "Mycolicibacterium smegmatis", "experiment": "Antimycobacterial activity against Mycobacterium smegmatis mc2155 after 3 days by MTT assay", "assay_type": "functional", "details": "mc2155, 72 h", "summary_of_the_method": "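Broth microdilution MIC. Inoculum grown on Columbia blood agar with 7% defibrinated horse blood, suspended in 0.9% NaCl to 5 × 10^5 cells/mL. Sterile, growth and isoniazid controls were included. Incubated 3 days at 37 °C; methanolic MTT added, dark violet indicating growth. Tests repeated three times.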"}, "[5]": {"tested_on": "Mycolicibacterium phlei", "experiment": "Antimycobacterial activity against Mycobacterium phlei ATCC 11758 after 3 days by MTT assay", "assay_type": "functional", "details": "ATCC 11758, 72 h"}, "[6]": {"tested_on": "Mycolicibacterium fortuitum", "experiment": "Antimycobacterial activity against Mycobacterium fortuitum ATCC 6841 after 3 days by MTT assay", "assay_type": "functional", "details": "ATCC 6841, 72 h"}, "[7]": {"experiment": "Cytotoxicity against human MRC5 cells assessed as cell viability at 0.12 uM after 72 hrs by XTT proliferation assay", "assay_type": "cell-based", "details": "read-out: Activity"}}}
{"compound": "C=CCn1c(/C=C/CCCCCCCCCCCC)cc(=O)c2ccccc21", "values": [{"measurement": "MIC", "setting": "[1]", "result": 16, "unit": "µg/mL"}, {"measurement": "viability at 72 h, 30 µM", "setting": "[2]", "result": 98.2, "unit": "%"}, {"measurement": "viability at 72 h, 100 µM", "setting": "[3]", "result": 0.7, "unit": "%"}]}
{"compound": "CCCCCCCCCCCC/C=C/c1cc(=O)c2ccccc2n1CCC", "values": [{"measurement": "MIC", "setting": "[1]", "result": 16, "unit": "µg/mL"}, {"measurement": "viability at 72 h, 30 µM", "setting": "[2]", "result": 42.6, "unit": "%"}, {"measurement": "viability at 72 h, 100 µM", "setting": "[3]", "result": 0.72, "unit": "%"}]}
{"compound": "CCCCCCC/C=C/c1cc(=O)c2ccccc2n1CCC", "values": [{"measurement": "MIC", "setting": "[1]", "result": 4, "unit": "µg/mL"}, {"measurement": "viability at 72 h, 30 µM", "setting": "[2]", "result": 32.9, "unit": "%"}, {"measurement": "viability at 72 h, 100 µM", "setting": "[3]", "result": 7.4, "unit": "%"}]}
{"compound": "C=CCn1c(/C=C/CCCCCCC)cc(=O)c2ccccc21", "values": [{"measurement": "MIC", "setting": "[1]", "result": 8, "unit": "µg/mL"}, {"measurement": "viability at 72 h, 30 µM", "setting": "[2]", "result": 10.1, "unit": "%"}, {"measurement": "viability at 72 h, 100 µM", "setting": "[3]", "result": 0.53, "unit": "%"}]}
{"compound": "CCCCCCCCCCC/C=C/c1cc(=O)c2ccccc2n1CCCCC", "values": [{"measurement": "MIC", "setting": "[1]", "result": 128, "unit": "µg/mL"}, {"measurement": "viability at 72 h, 30 µM", "setting": "[2]", "result": 11.7, "unit": "%"}, {"measurement": "viability at 72 h, 100 µM", "setting": "[3]", "result": 0.25, "unit": "%"}]}
{"compound": "NNC(=O)c1ccncc1", "note": "[ISONIAZID]", "values": [{"measurement": "MIC", "setting": "[4]", "result": 4, "unit": "µg/mL"}, {"measurement": "MIC", "setting": "[1]", "result": 4, "unit": "µg/mL"}, {"measurement": "MIC", "setting": "[5]", "result": 16, "unit": "µg/mL"}, {"measurement": "MIC", "setting": "[6]", "result": 1, "unit": "µg/mL"}]}
{"compound": "CCCCCCCC/C=C/c1cc(=O)c2ccccc2n1CCC", "values": [{"measurement": "MIC", "setting": "[4]", "result": 2, "unit": "µg/mL"}, {"measurement": "MIC", "setting": "[1]", "result": 2, "unit": "µg/mL"}, {"measurement": "viability at 72 h, 30 µM", "setting": "[2]", "result": 56.1, "unit": "%"}, {"measurement": "MIC", "setting": "[5]", "result": 2, "unit": "µg/mL"}, {"measurement": "viability at 72 h, 100 µM", "setting": "[3]", "result": 0.5, "unit": "%"}, {"measurement": "MIC", "setting": "[6]", "result": 2, "unit": "µg/mL"}]}
{"compound": "CCCCCCCCCC/C=C/c1cc(=O)c2ccccc2n1CCCC", "values": [{"measurement": "MIC", "setting": "[1]", "result": 4, "unit": "µg/mL"}, {"measurement": "viability at 72 h, 30 µM", "setting": "[2]", "result": 42.4, "unit": "%"}, {"measurement": "viability at 72 h, 100 µM", "setting": "[3]", "result": 0.45, "unit": "%"}]}
{"compound": "CCCCCCC/C=C/c1cc(=O)c2ccccc2n1CC", "values": [{"measurement": "MIC", "setting": "[1]", "result": 8, "unit": "µg/mL"}, {"measurement": "viability at 72 h, 30 µM", "setting": "[2]", "result": 96.6, "unit": "%"}, {"measurement": "viability at 72 h, 100 µM", "setting": "[3]", "result": 52.6, "unit": "%"}]}
{"compound": "C#CCn1c(/C=C/CCCCCCCCCCCC)cc(=O)c2ccccc21", "values": [{"measurement": "MIC", "setting": "[1]", "result": 128, "unit": "µg/mL"}, {"measurement": "viability at 72 h, 30 µM", "setting": "[2]", "result": 100, "unit": "%"}, {"measurement": "viability at 72 h, 100 µM", "setting": "[3]", "result": 10, "unit": "%"}]}
{"compound": "CC[C@@H](CO)NCCN[C@@H](CC)CO", "note": "[ETHAMBUTOL]", "values": [{"measurement": "MIC", "setting": "[4]", "result": 4, "unit": "µg/mL"}, {"measurement": "MIC", "setting": "[1]", "result": 2, "unit": "µg/mL"}, {"measurement": "MIC", "setting": "[5]", "result": 4, "unit": "µg/mL"}, {"measurement": "MIC", "setting": "[6]", "result": 16, "unit": "µg/mL"}]}
{"compound": "O=C(O)c1cn(C2CC2)c2cc(N3CCNCC3)c(F)cc2c1=O", "note": "[CIPROFLOXACIN]", "values": [{"measurement": "MIC", "setting": "[1]", "result": 0.125, "unit": "µg/mL"}]}
{"compound": "C=CCn1c(/C=C/CCCCCCCC)cc(=O)c2ccccc21", "values": [{"measurement": "MIC", "setting": "[4]", "result": 1, "unit": "µg/mL"}, {"measurement": "MIC", "setting": "[1]", "result": 2, "unit": "µg/mL"}, {"measurement": "viability at 72 h, 30 µM", "setting": "[2]", "result": 33, "unit": "%"}, {"measurement": "MIC", "setting": "[5]", "result": 2, "unit": "µg/mL"}, {"measurement": "viability at 72 h, 100 µM", "setting": "[3]", "result": 0.63, "unit": "%"}, {"measurement": "MIC", "setting": "[6]", "result": 4, "unit": "µg/mL"}]}
{"compound": "C=CCn1c(/C=C/CCCCCCCCCCC)cc(=O)c2ccccc21", "values": [{"measurement": "MIC", "setting": "[1]", "result": 4, "unit": "µg/mL"}, {"measurement": "viability at 72 h, 30 µM", "setting": "[2]", "result": 17.9, "unit": "%"}, {"measurement": "viability at 72 h, 100 µM", "setting": "[3]", "result": 1.06, "unit": "%"}]}
{"compound": "CCCCCCCCC/C=C/c1cc(=O)c2ccccc2n1CCCCC", "values": [{"measurement": "MIC", "setting": "[1]", "result": 4, "unit": "µg/mL"}, {"measurement": "viability at 72 h, 30 µM", "setting": "[2]", "result": 41.6, "unit": "%"}, {"measurement": "viability at 72 h, 100 µM", "setting": "[3]", "result": 0.38, "unit": "%"}]}
{"compound": "CCCCCCCCCCCC/C=C/c1cc(=O)c2ccccc2n1CCCC", "values": [{"measurement": "MIC", "setting": "[1]", "result": 128, "unit": "µg/mL"}, {"measurement": "viability at 72 h, 30 µM", "setting": "[2]", "result": 10.9, "unit": "%"}, {"measurement": "viability at 72 h, 100 µM", "setting": "[3]", "result": 0.51, "unit": "%"}]}
{"compound": "C#CCn1c(/C=C/CCCCCCCC)cc(=O)c2ccccc21", "values": [{"measurement": "MIC", "setting": "[1]", "result": 16, "unit": "µg/mL"}, {"measurement": "viability at 72 h, 30 µM", "setting": "[2]", "result": 43.6, "unit": "%"}, {"measurement": "viability at 72 h, 100 µM", "setting": "[3]", "result": 0.4, "unit": "%"}]}
{"compound": "CCCCCCCCCC/C=C/c1cc(=O)c2ccccc2n1CCCCC", "values": [{"measurement": "MIC", "setting": "[1]", "result": 8, "unit": "µg/mL"}, {"measurement": "viability at 72 h, 30 µM", "setting": "[2]", "result": 31.6, "unit": "%"}, {"measurement": "viability at 72 h, 100 µM", "setting": "[3]", "result": 0.25, "unit": "%"}]}
{"compound": "C#CCn1c(/C=C/CCCCCCC)cc(=O)c2ccccc21", "values": [{"measurement": "MIC", "setting": "[4]", "result": 2, "unit": "µg/mL"}, {"measurement": "MIC", "setting": "[1]", "result": 2, "unit": "µg/mL"}, {"measurement": "viability at 72 h, 30 µM", "setting": "[2]", "result": 71.1, "unit": "%"}, {"measurement": "MIC", "setting": "[5]", "result": 4, "unit": "µg/mL"}, {"measurement": "viability at 72 h, 100 µM", "setting": "[3]", "result": 63.9, "unit": "%"}, {"measurement": "MIC", "setting": "[6]", "result": 32, "unit": "µg/mL"}]}
{"compound": "C#CCn1c(/C=C/CCCCCCCCC)cc(=O)c2ccccc21", "values": [{"measurement": "MIC", "setting": "[1]", "result": 4, "unit": "µg/mL"}, {"measurement": "viability at 72 h, 30 µM", "setting": "[2]", "result": 92.3, "unit": "%"}, {"measurement": "viability at 72 h, 100 µM", "setting": "[3]", "result": 26.3, "unit": "%"}]}
{"compound": "CCCCCCCC/C=C/c1cc(=O)c2ccccc2n1CC", "values": [{"measurement": "MIC", "setting": "[1]", "result": 4, "unit": "µg/mL"}, {"measurement": "viability at 72 h, 30 µM", "setting": "[2]", "result": 39.2, "unit": "%"}, {"measurement": "viability at 72 h, 100 µM", "setting": "[3]", "result": 0.53, "unit": "%"}]}
{"compound": "CC[C@]1(O)C[C@@H]2CN(CCc3c([nH]c4ccccc34)[C@@](C(=O)OC)(c3cc4c(cc3OC)N(C)[C@H]3[C@@](O)(C(=O)OC)[C@H](OC(C)=O)[C@]5(CC)C=CCN6CC[C@]43[C@@H]65)C2)C1", "note": "[VINBLASTINE]", "values": [{"measurement": "viability at 72 h, 0.12 µM", "setting": "[7]", "result": 60.1, "unit": "%"}]}
{"compound": "CCCCCCCC/C=C/c1cc(=O)c2ccccc2n1CCCCC", "values": [{"measurement": "MIC", "setting": "[4]", "result": 1, "unit": "µg/mL"}, {"measurement": "MIC", "setting": "[1]", "result": 2, "unit": "µg/mL"}, {"measurement": "viability at 72 h, 30 µM", "setting": "[2]", "result": 61.7, "unit": "%"}, {"measurement": "MIC", "setting": "[5]", "result": 4, "unit": "µg/mL"}, {"measurement": "viability at 72 h, 100 µM", "setting": "[3]", "result": 0.46, "unit": "%"}, {"measurement": "MIC", "setting": "[6]", "result": 4, "unit": "µg/mL"}]}
{"compound": "C#CCn1c(/C=C/CCCCCCCCCC)cc(=O)c2ccccc21", "values": [{"measurement": "MIC", "setting": "[1]", "result": 64, "unit": "µg/mL"}, {"measurement": "viability at 72 h, 30 µM", "setting": "[2]", "result": 40.7, "unit": "%"}, {"measurement": "viability at 72 h, 100 µM", "setting": "[3]", "result": 0.64, "unit": "%"}]}
